# Source: PubChem BioAssay
# UBC13 polyUb = inhibitors of human UBC13 polyubiquitin chain formation | TR-FRET | actives 0.47% (n = 330,000) | P61088 | inhibition, % at 20 µM | AID 485273; in the data active = inhibition above about 45%, passing the limit was not always enough
# Neddyl block = cullin neddylation inhibition. P61081+Q13564. actives 0.58% (n = 360,000). TR-FRET cullin neddylation, biochemical. inhibition, % at 25 µM. AID 651699; in the data active = inhibition above about 36%
# SR-BI HDL uptake = inhibitors of mouse SR-BI mediated HDL lipid uptake | Q61009 | ldlA[mSR-BI] CHO cells, DiI-HDL uptake fluorescence, 3 h | inhibition, % at 12.5 µM | actives 0.96% (n = 320,000);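 active = mean replicate inhibition of at least 70% and a set share of replicates each scoring 70 or more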;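 also: 0% = median of neutral control wells and 100% = median of positive control wells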
# SR-BI uptake up = SR-BI HDL lipid transfer activation | CHO ldlA[mSR-BI] cells, DiI-HDL uptake fluorescence, 3 h; 100 = double the neutral-control signal | actives 0.096% (n = 320,000) | activation, % at 12.5 µM;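 active = mean replicate activation of at least 60% and every replicate at or above 60%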;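 also: 0% = median plate neutral-control signal and 100% = twice that signal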
#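 System: CHO ldlA[mSR-BI] cells / Medium: HEPES-buffered (25 mM, pH 7.4) F12 plus 0.5% BSA / Probe or stimulus: labelled HDL, 10 µg/mL / Doses: single compound concentration, delivered by pin transfer / Schedule: 3 h, 37 °C / Measured by: DiI fluorescence, bottom read / Measure: cell-associated DiI fluorescence as measure of HDL uptake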
# Neddyl conf = confirmation of human cullin neddylation inhibitors | shares compounds with Neddyl block | TR-FRET cullin neddylation biochemical assay | calls only at 25 µM | actives 13% (n = 1,800) | AID 652217; in the data active = inhibition above about 40%;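 also: neddylation substrate is the cullin 1 ring ligase complex with SKP2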
# * marks the source's active call; other numbers are inactive results; i = inactive; . = no result shown; + = active, no number. Hits are enriched below; roughly 1.9% of the tested compounds scored in any of these assays.
SMILES,UBC13 polyUb,Neddyl block,SR-BI HDL uptake,SR-BI uptake up,Neddyl conf
Cc1cccc2c1-c1sc(C(=O)Nc3nccs3)cc1CO2,34.2,.,66.4,-66.4,.
NC(=S)NN=C(c1ccc(F)cc1)C1CC1,.,6.8,89.7*,-89.7,.
O=C(N/N=C/c1cc(Cl)cc([N+](=O)[O-])c1O)c1ccc2c(c1)OCO2,-114.6,-58.0,124.4*,-124.4,.
CCCCCCC(=O)Nc1nc(C)c(-c2csc(Nc3cc(Cl)ccc3C)n2)s1,-29.1,-24.4,63.5,-63.5,.
CCCn1c(C)cc(/C=C(\C#N)C(=O)OCC(=O)Nc2cccc(S(N)(=O)=O)c2)c1C,-5.8,63.3*,-13.1,13.1,i
COc1ccc(Cl)cc1C(=O)Nn1cnnc1,7.2,-8.3,-2.6,2.6,.
O=C(CCNC(=O)c1ccccc1Cl)Nc1ccc(S(=O)(=O)N2CCOCC2)cc1,.,-11.6,.,.,.
COc1cc2c(cc1OC)C(COc1ccc(C(C)C)cc1)NCC2 (stereo not given),2.7,41.6*,-7.9,7.9,i
COc1ccc([C@H]2CN(c3ccc(OC)cc3)C(=O)[C@@H]2CC(=O)Nc2ccc(Br)cc2)cc1,.,-25.8,.,.,.
CCc1cc(=O)oc2cc(C)cc(OCC(=O)N3CCC(C(=O)NC(C)C)(c4ccccc4)CC3)c12,14.5,.,51.2,-51.2,.
NC(=S)NN=Cc1nccc2c(C(F)(F)F)cccc12,.,7.9,.,.,.
Cc1ccc(NS(=O)(=O)c2cccc(C(=O)NCC(c3ccc(F)cc3)N3CCOCC3)c2)cc1 (stereo not given),-3.7,4.4,9.8,-9.8,.
CCOC(=O)c1cccc(Nc2ncnc3ccc(C)cc23)c1,-1.5,40.0*,34.0,-34.0,i
Cc1ccc(C(=O)Nc2ccc(Nc3ccccc3)cc2)cc1Br,-5.4,0.9,.,.,.
CCN(CC)c1ccc(/C=N/NC(=O)C2CC2)cc1,-1.1,51.0*,-45.3,45.3,+
c1ccc(-c2nc3c4ccccc4ccn3c2Cc2ccsc2)cc1,.,17.3,.,.,.
COc1cc(Cl)cc(/C=N\NC(=O)c2ccc3c(c2)OCO3)c1O,.,34.1,.,.,.
Cc1ccccc1N(C(=O)c1snc(C(N)=O)c1N)C(C(=O)NCc1ccccc1)c1ccc(O)cc1 (stereo not given),16.3,-104.5,.,.,.
C/C(=N/NC(=O)c1ccc(C)s1)c1cccc(NC(=O)c2ccoc2C)c1,-6.8,5.5,29.1,-29.1,.
Cc1cc(=O)n2[nH]c(-c3ccccc3)cc2n1,-5.0,43.8*,-23.4,23.4,i
CCOC(=O)c1cc(C)n(CCc2ccccc2)c1C,-6.4,1.1,80.2*,-80.2,.
CS(=O)(=O)Nc1cccc(NC(=O)C2Cc3c(-c4cccc(F)c4)ccnc3O2)c1 (stereo not given),.,-6.0,.,.,.
O=C(CN(C(=O)C1CSC(=O)C1)c1ccc(F)cc1)NCc1ccc2c(c1)OCO2 (stereo not given),5.2,-5.2,.,.,.
CC(=O)NCC1CCCN(Cc2cn(-c3ccccc3)nc2-c2ccc3c(c2)OCO3)C1 (stereo not given),-0.1,40.4*,-5.7,5.7,i
COc1ccc(CC(=O)Oc2ccc(C)cc2Br)cc1OC,8.1,7.3,-18.9,.,.
CC(=O)N(CC#CCN(C(C)=O)c1ccccc1)c1ccccc1,.,7.4,.,.,.
CSCC[C@H](CO)NC(=O)[C@H]1O[C@@H](n2cnc3c(N)ncnc32)[C@H](O)[C@@H]1O,.,9.9,.,.,.
CC1=CC(=C(C#N)c2nc3ccccc3s2)C=C(C)N1CC1CCCO1 (stereo not given),-7.6,23.1,88.2*,-88.2,.
Cc1cc(C)cc(N(CC(=O)NC2CCCC2)C(=O)C2(C)CC(=O)N=C3C=CC=CN32)c1 (stereo not given),7.7,52.4*,-8.1,8.1,+
CCc1nnc(NC(=O)CSc2nnc(-c3ccccc3O)n2-c2ccc(C)cc2C)s1,-1.5,41.3*,-0.3,0.3,i
